The values below come from PMC4317336 (Journal of controlled release : official journal of the …, 2013).

The experiment concerns tumor biopsies from stage IV NB patients. The experiment can be described thus: phage overlay binding assay on tumor biopsies from NB patients. The conditions noted are these: human NB sections, compared with Mallory Trichrome histology. Summed up: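 Frozen sections (5 μm) from stage IV NB patient tumors in OCT, fixed 10 min at room temperature in 4% paraformaldehyde/PBS, washed twice in PBS, and blocked with serum-free protein block. Sections overlaid 1 h at 4°C with 10⁸ T.U./μl of each phage clone; insertless Fd-Tet phage as negative control. Bound phage detected with anti-bacteriophage antibody plus HRP polymer, then hematoxylin counterstain.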
As to KSFFLSH [Phage #14], the “tumor component preferentially bound” value is given as “widely recognizes the whole NB masses”.
YEGLISR [Phage #1]: the “tumor component preferentially bound” value was “preferentially bind to non-epithelial tumor components”.
Consider WSWPREL [Phage #8], for which the “tumor component preferentially bound” value was “preferentially bind to non-epithelial tumor components”.
The same measure for ALAAHKL [Phage #10]: “preferentially bind to non-epithelial tumor components”; for HSYWLSR [Phage #5]: “preferentially bind to non-epithelial tumor components”.
